Test results as given in PMC4097887 (Journal of medicinal chemistry, 2008).
Marks after values point to notes of the source that are not given here. Each block holds one molecule with its values, some of them ahead of it.

How the values were obtained:
AML animal model = conditions: cited from earlier work
KG-1 AML cells [1] = assay: KG-1 proliferation inhibition; type: cell-based, human
Summary of the method: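 KG-1 cells in medium with 5% FBS attached overnight and were then exposed to test compound in Me2SO or to Me2SO alone (final 0.1%) for the indicated time. Cells were harvested and counted with a hemocytometer in triplicate wells. Proliferation inhibition is given as IC50 and as percent inhibition at the highest concentration tested.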

KG-1 AML cells [2] = assay: KG-1 cell apoptosis; type: cell-based, human
Summary of the method: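 Cells in medium with 5% FBS attached overnight, then exposed to test compound in Me2SO or to Me2SO alone (final 0.1%). Exposure was 24 h for HL-60R and 48 h for KG-1. Apoptotic cells were scored by acridine orange staining on at least three replicates and expressed as percent apoptosis.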

[3] = system: DU-145, MDA-MB-231 and H292 cancer cell lines; assay: Proliferation inhibition of the three solid tumor cell lines; type: cell-based, human
Summary of the method: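 DU-145, MDA-MB-231 and H292 cells attached for 24 h and were then treated for 72 h with test compound in Me2SO or with vehicle alone (final Me2SO 0.1%). Medium and compound were replaced at 48 h. Viable cells were measured by tetrazolium (MTS-type) reduction in triplicate per concentration, and IC50 values were calculated from these counts.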

[4] = molecular target: T1, recombinant human small heterodimer partner (SHP) (Homo sapiens, UniProt Q15466); conditions: cited from earlier work
T1 sequence (Q15466 1-257): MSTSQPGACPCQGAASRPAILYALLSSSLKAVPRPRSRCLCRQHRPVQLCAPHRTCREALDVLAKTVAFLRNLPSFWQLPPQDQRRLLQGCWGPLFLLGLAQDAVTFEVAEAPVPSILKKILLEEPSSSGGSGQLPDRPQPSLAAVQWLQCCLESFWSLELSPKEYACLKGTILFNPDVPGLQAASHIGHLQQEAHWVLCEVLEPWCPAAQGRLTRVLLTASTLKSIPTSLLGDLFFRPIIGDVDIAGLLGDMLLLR

[5] = system: IGROV ovarian cancer cells; conditions: at antiproliferative IC80 value, propidium iodide staining; cited from earlier work
[6] = doses found to induce cancer cell apoptosis in vitro; cited from earlier work
[7] = system: human microvascular endothelial (HMVE) cells; assay: HMVE cell growth inhibition; type: cell-based; conditions: 0.5 μM

Compound: O=C(O)/C=C/c1ccc(-c2ccc(O)c(C34CC5CC(CC(C5)C3)C4)c2)c(Cl)c1 [compound 1, (E)-4-[3′-(1-adamantyl)-4′-hydroxyphenyl]-3-chlorocinnamic acid]
survival in an AML animal model (AML animal model): extension of survival

Compound: CC(=O)Nc1ccc(-c2ccc(/C=C/C(=O)O)cc2Cl)cc1C12CC3CC(CC(C3)C1)C2 [compound 2]
further reduction of KG-1 antiproliferative activity relative to 3 (KG-1 AML cells [1]; 5.0 μM): 50%

calculated IC50 values higher than those of 1, three solid tumor cell lines [3]: 3–4 fold
Compound: Nc1ccc(-c2ccc(/C=C/C(=O)O)cc2Cl)cc1C12CC3CC(CC(C3)C1)C2 [compound 3]
weakening of KG-1 apoptosis induction relative to 1 (KG-1 AML cells [2]; 1.0 μM): 67% | weakening of KG-1 apoptosis induction relative to 1 (KG-1 AML cells [2]; 5.0 μM): 27% | KG-1 apoptosis at 48 h (%) (KG-1 AML cells [2]; 5.0 μM): 40 ^j % | increase of IC50 for KG-1 proliferation inhibition compared to 1 (KG-1 AML cells [1]): ~3.6 fold

Compound: O=C(O)/C=C/c1ccc(-c2ccc(F)cc2)c(Cl)c1 [compound 5]
% inhibition of KG-1 proliferation at highest concentration evaluated (KG-1 AML cells [1]; 5 μM, 48 h): 0%

Compound: CC(C)(C)C#Cc1cc(-c2ccc(/C=C/C(=O)O)cc2Cl)ccc1O [compound 6]
KG-1 antiproliferative activity as fraction of that of 1 (KG-1 AML cells [1]; 5.0 μM): approximately one-third

calculated IC50 values higher than those of 1, three solid tumor cell lines [3]: 10–20 fold
Compound: O=C(O)/C=C/c1ccc(-c2ccc(O)c(C34CC5CC(CC3C5)C4)c2)c(Cl)c1 [compound 8]
KG-1 apoptotic activity as % of that exhibited by 1 (KG-1 AML cells [2]; 5.0 μM): 31% | KG-1 apoptosis at 48 h (%) (KG-1 AML cells [2]; 5.0 μM): 16 ^j % | KG-1 proliferation inhibition relative to 1 (KG-1 AML cells [1]; 5.0 μM): 1.2 fold

Compound: O=C(O)c1ccc2cc(-c3ccc(O)c(C45CC6CC(CC(C6)C4)C5)c3)ccc2c1 [compound 13, 6-[3′-(1-adamantyl)-4′-hydroxyphenyl]-2-naphthoic acid]
affinity of [5,5′-3H2]AHPN for recombinant human SHP [4]: low nanomolar affinity

Compound: O=C(O)/C=C/c1ccc(-c2ccc(O)c(C34CC5CC(CC(C5)C3)C4)c2)cc1 [compound 15, (E)-4-[3′-(1-adamantyl)-4′-hydroxyphenyl]cinnamic acid]
apoptosis induced in ovarian cancer cell line [5]: 50% | adverse systemic effects in mice [6]: produced adverse systemic effects

Compound: O=C(O)c1ccc2cc(-c3cccc(C45CC6CC(CC(C6)C4)C5)c3)ccc2c1 [compound 18]
HMVE cell growth inhibition at 72 h (%) ([7]; 72 h (Table 1)): moderate

Compound: CC(C)(C)c1cc(-c2ccc3cc(C(=O)O)ccc3c2)ccc1O [compound 21]
reduction of HMVE cell growth inhibition relative to 13 [7]: 7 fold
